Data set [1] has as its system mAb S4. Put plainly: Binding of mAb S4 to immobilized peptides. The note with it: peptide coated at 20 μM, mAb S4 26 nM, anti-mouse IgG detection. The method, boiled down:
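Wells coated with peptide and blocked with I-Block; mAb S4 at 26 nM incubated in the wells. Bound antibody detected with anti-mouse IgG, then biotinylated secondary antibody, streptavidin-alkaline phosphatase and phosphatase substrate. Wash solution was HBS with 0.1% porcine skin gelatin and 2 mM CaCl2. Signal from noncoated blocked wells subtracted from coated wells.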

Data set [2] addresses T1, prothrombinase (FXa/FVa/PL) (Homo sapiens, UniProt P00742+P12259). Put plainly: Purified component prothrombinase assay with FVa and PL. In kind it is biochemical. The note with it: for FVa-dependent inhibition of prothrombinase activity: peptide preincubated 10 min with FVa/FXa/PL.
Data set [3] addresses T1, prothrombinase (FXa/FVa/PL). The note with it: ref [9], cited from earlier work.
The test system of data set [4] is FXa-induced clotting of PS-depleted plasma (PSdP). Put plainly: FXa-1-stage clotting assay without exogenous PL. In kind it is cell-based, human. The note with it: no exogenous PL, base clotting time 98 sec. Put shortly:
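Human PS-depleted plasma mixed with HBS-BSA containing purified human PS (up to 379 nM) with or without neutralizing mAb S4, plus FXa. No exogenous phospholipid added. Incubated 3 min at 37°C, recalcified with CaCl2 (33 mM stock), and clotting time measured on a coagulometer. FXa standard curves without PS (up to 19 pM as 100%) converted clotting times to % FXa activity.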

Data set [5] deals with platelet and fibrin deposition. The note with it: PS infused without APC; ref [15]; cited from earlier work.
The subject of data set [6] is prothrombinase (FXa/FVa). As to the kind of experiment: Purified component prothrombinase assay with FVa, without PL. It counts as biochemical, human. The note with it: absence of PL; data not shown.
Data set [7] deals with Factor Va (Homo sapiens) (UniProt P12259). The note with it: cited from earlier work.
In data set [8] the target is Factor Xa (Homo sapiens) (UniProt P00742). The note with it: cited from earlier work.
Chain of Factor Xa (Homo sapiens) (P00742 235-488): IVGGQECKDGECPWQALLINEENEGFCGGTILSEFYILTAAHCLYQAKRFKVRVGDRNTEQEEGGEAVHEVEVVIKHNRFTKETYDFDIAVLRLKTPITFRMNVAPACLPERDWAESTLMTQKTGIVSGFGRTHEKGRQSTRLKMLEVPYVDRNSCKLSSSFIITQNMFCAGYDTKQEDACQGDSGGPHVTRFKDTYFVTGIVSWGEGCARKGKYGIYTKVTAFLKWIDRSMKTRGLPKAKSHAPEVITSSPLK
For data set [9], the target named is T2, Factor Va (human, UniProt P12259 29-737; P12259 1574-2224).
T2 sequence (looked up) 1: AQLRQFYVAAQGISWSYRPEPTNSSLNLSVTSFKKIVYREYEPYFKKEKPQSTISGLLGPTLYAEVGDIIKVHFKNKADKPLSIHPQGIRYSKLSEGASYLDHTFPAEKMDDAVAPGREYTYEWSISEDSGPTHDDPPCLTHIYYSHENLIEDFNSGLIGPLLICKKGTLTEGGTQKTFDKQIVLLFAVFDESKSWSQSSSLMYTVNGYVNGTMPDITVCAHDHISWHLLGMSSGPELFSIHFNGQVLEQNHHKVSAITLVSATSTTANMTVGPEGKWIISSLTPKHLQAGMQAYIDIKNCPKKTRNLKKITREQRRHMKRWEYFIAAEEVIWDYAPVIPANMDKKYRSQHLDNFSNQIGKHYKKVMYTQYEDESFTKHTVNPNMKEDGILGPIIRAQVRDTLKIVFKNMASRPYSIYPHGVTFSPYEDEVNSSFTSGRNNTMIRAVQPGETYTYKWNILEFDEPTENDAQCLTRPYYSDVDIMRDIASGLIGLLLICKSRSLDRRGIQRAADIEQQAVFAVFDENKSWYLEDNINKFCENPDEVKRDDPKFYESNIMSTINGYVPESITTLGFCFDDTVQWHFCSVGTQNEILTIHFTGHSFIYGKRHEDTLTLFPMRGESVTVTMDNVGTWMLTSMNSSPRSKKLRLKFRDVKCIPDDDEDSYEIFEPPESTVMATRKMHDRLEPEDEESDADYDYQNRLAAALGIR
T2 sequence (looked up) 2: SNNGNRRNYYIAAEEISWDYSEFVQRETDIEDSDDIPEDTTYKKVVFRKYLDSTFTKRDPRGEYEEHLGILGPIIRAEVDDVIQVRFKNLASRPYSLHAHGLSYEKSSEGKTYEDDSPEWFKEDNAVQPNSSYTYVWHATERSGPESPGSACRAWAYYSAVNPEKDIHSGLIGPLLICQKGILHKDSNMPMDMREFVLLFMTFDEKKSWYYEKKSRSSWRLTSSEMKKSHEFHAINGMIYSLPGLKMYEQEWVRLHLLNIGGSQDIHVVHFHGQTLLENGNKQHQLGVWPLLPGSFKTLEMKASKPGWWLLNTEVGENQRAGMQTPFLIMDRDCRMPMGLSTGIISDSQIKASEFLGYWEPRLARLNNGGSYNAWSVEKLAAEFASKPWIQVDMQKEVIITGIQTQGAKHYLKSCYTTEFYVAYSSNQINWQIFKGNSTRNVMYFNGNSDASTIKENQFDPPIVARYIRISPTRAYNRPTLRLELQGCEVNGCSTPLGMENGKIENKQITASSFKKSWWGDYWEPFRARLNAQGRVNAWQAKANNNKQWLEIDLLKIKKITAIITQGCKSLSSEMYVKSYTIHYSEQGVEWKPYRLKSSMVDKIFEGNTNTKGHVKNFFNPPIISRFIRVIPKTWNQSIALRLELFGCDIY
Put plainly: ELISA.

Data set [10] addresses T2, Factor Va. Put plainly: ELISA. This is another data set of the same source. In general terms: In an ELISA, binding on a coated surface is turned into a signal by an enzyme label.
The target of data set [11] is T2, Factor Va. Put plainly: ELISA. The source holds these as a separate data set.
For data set [12], the system named is activated protein C (APC). The note with it: Thr37 to Met mutation; ref [28]; cited from earlier work.
The conditions of data set [13]: Thr37 to Met mutation; ref [28]; cited from earlier work.

Where a SMILES comes first, the peptide text is derived from it.

T1 sequence (P00742 41-179 partner limits assumed, one chain of several): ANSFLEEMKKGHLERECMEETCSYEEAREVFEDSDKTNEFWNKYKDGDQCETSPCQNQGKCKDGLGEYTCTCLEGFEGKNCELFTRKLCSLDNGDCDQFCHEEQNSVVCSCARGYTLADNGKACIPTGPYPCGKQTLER
T1 sequence (P00742 235-488 partner limits assumed, one chain of several): as the sequence (P00742 235-488) above

Turning to “54–67: peptide representing PS residues 54–67 (TSR) (GLFTAARQSTNAYP; UniProt P07225 95-108, looked up, fragment)”, the “Binding of mAb S4 to immobilized peptide” value in data set [1] is listed as “detected”.
As to `CC(C)C[C@H](NC(=O)[C@H](CS)NC(=O)[C@@H](NC(=O)[C@H](CC(C)C)NC(=O)[C@H](Cc1ccc(O)cc1)NC(=O)[C@H](CCCCN)NC(=O)[C@@H]1CCCN1C(=O)[C@H](Cc1ccc(O)cc1)NC(=O)[C@H](Cc1ccccc1)NC(=O)[C@H](Cc1ccc(O)cc1)NC(=O)[C@H](CC(=O)O)NC(=O)[C@@H](N)[C@@H](C)O)C(C)C)C(=O)N[C@@H](CCCNC(=N)N)C(=O)N[C@@H](CO)C(=O)O` [PSP37, TDYFYPKYLVCLRS] (H-TDYFYPKYLVCLRS-OH), in data set [2], the concentration for half-maximal inhibition (IC50) is 11000 nM. In data set [2] (40 μM peptide), this molecule displayed an Inhibition of prothrombinase of 90%.
For the molecule “PS: immunoaffinity-purified free plasma protein S retaining Zn^2+”, the “Vmax alteration by PS” value in data set [3] (at 60% inhibition) was 2.2 fold. Besides, the “Km alteration by PS” value in data set [3] is listed as 2 fold. In addition, in [4], the “Maximal prolongation of clotting time by PS” value stood at 95 s. The “Inhibition of platelet and fibrin deposition” value in [5] was “inhibited platelet and fibrin deposition”.
In the case of “PSP30: 14-mer peptide, PS residues 30–43 (VFENDPETDYFYPK; UniProt P07225 71-84, looked up, fragment)”, in data set [2], the “FVa-dependent inhibition of prothrombinase activity” value is recorded as “did not inhibit prothrombinase”.
For “PSP48: 14-mer peptide, PS residues 48–61 (LRSFQTGLFTAARQ; UniProt P07225 89-102, looked up, fragment)”, the “FVa-dependent inhibition of prothrombinase activity” value in data set [2] was “did not inhibit prothrombinase”.
As for Phospholipase A2, in data set [2] (mixtures that contained PL, data not shown), the “Effect of phospholipase A2 on prothrombinase activity” value is given as “greatly diminished”. Besides, in data set [6], the “Effect of phospholipase A2 on PS inhibition” value was “no effect on PS inhibition” and the “Effect of phospholipase A2 on prothrombinase activity” value was “no effect on prothrombinase activity”.
Turning to Protein S (from UniProt P07225), the Kd in data set [7] was 33 nM; in data set [8], 18 nM.
In data set [9], TDYFYPKYLVCLRS [Peptide PSP37 (protein S residues 37-50)] yielded an IC50 of 15000 nM. The molecule further displayed a Kd in [10] of 14 nM.

B1: Protein S (natural protein, human, UniProt P07225 42-676, looked up)
chain: ANSLLEETKQGNLERECIEELCNKEEAREVFENDPETDYFYPKYLVCLRSFQTGLFTAARQSTNAYPDLRSCVNAIPDQCSPLPCNEDGYMSCKDGKASFTCTCKPGWQGEKCEFDINECKDPSNINGGCSQICDNTPGSYHCSCKNGFVMLSNKKDCKDVDECSLKPSICGTAVCKNIPGDFECECPEGYRYNLKSKSCEDIDECSENMCAQLCVNYPGGYTCYCDGKKGFKLAQDQKSCEVVSVCLPLNLDTKYELLYLAEQFAGVVLYLKFRLPEISRFSAEFDFRTYDSEGVILYAESIDHSAWLLIALRGGKIEVQLKNEHTSKITTGGDVINNGLWNMVSVEELEHSISIKIAKEAVMDINKPGPLFKPENGLLETKVYFAGFPRKVESELIKPINPRLDGCIRSWNLMKQGASGIKEIIQEKQNKHCLVTVEKGSYYPGSGIAQFHIDYNNVSSAEGWHVNVTLNIRPSTGTGVMLALVSGNNTVPFAVSLVDSTSEKSQDILLSVENTVIYRIQALSLCSDQQSHLEFRVNRNNLELSTPLKIETISHEDLQRQLAVLDKAMKAKVATYLGGLPDVPFSATPVNAFYNGCMEVNINGVQLDLDEAISKHNDIRAHSCPSVWKKTKNS
For B1, the binding result in [11] is recorded as “binds”.

B2: T37M PS: recombinant PS with mutation of Thr37 to Met (protein, UniProt P07225 42-676, looked up, variant T37M)
Vitamin K-dependent protein S: ANSLLEETKQGNLERECIEELCNKEEAREVFENDPEMDYFYPKYLVCLRSFQTGLFTAARQSTNAYPDLRSCVNAIPDQCSPLPCNEDGYMSCKDGKASFTCTCKPGWQGEKCEFDINECKDPSNINGGCSQICDNTPGSYHCSCKNGFVMLSNKKDCKDVDECSLKPSICGTAVCKNIPGDFECECPEGYRYNLKSKSCEDIDECSENMCAQLCVNYPGGYTCYCDGKKGFKLAQDQKSCEVVSVCLPLNLDTKYELLYLAEQFAGVVLYLKFRLPEISRFSAEFDFRTYDSEGVILYAESIDHSAWLLIALRGGKIEVQLKNEHTSKITTGGDVINNGLWNMVSVEELEHSISIKIAKEAVMDINKPGPLFKPENGLLETKVYFAGFPRKVESELIKPINPRLDGCIRSWNLMKQGASGIKEIIQEKQNKHCLVTVEKGSYYPGSGIAQFHIDYNNVSSAEGWHVNVTLNIRPSTGTGVMLALVSGNNTVPFAVSLVDSTSEKSQDILLSVENTVIYRIQALSLCSDQQSHLEFRVNRNNLELSTPLKIETISHEDLQRQLAVLDKAMKAKVATYLGGLPDVPFSATPVNAFYNGCMEVNINGVQLDLDEAISKHNDIRAHSCPSVWKKTKNS
As for B2, the “Decrease in APC cofactor activity” value in data set [12] is listed as 3.6 fold. Further, the Affinity for phospholipids entry in [13] was “diminished affinity for phospholipids”.

Usually IC50 stands for the concentration needed to halve the response being measured. The term Kd denotes the free concentration of one partner at which half of the binding sites on the other are occupied at equilibrium, for simple one-to-one binding.
